Series [1] is described as follows: Ketoconazole drug–drug interaction study: romidepsin plasma pharmacokinetics. Type of series: in vivo, human (patients with advanced cancer).
Series [2] can be described thus: Rifampin drug–drug interaction study: romidepsin plasma pharmacokinetics. Format: in vivo, human (patients with advanced cancer).
Series [3] can be described thus: Safety evaluation in the ketoconazole interaction study. Type of series: in vivo, human (patients with advanced cancer).
Series [4] can be described thus: Safety evaluation in the rifampin interaction study. Particulars: in two patients; romidepsin 14 mg/m^2 with rifampin 600 mg. Type of series: in vivo, human (patients with advanced cancer). In outline: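 Antiemetic prophylaxis; K or Mg supplemented below 3.8 or 0.85 mmol/L. Monitoring through closeout (days 15–20): AE type, severity and relatedness, examinations, vital signs, ECGs, concomitant medications, clinical labs. Summarised descriptively.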

For series [5] the following is noted: cited from earlier work.
For series [6] the following is noted: patients with CTCL or PTCL; cited from earlier work.
The test system of another series is CYP enzymes. As to conditions: at plasma concentrations that are effective; cited from earlier work.
In the next series the test system is CYP1A1. As to conditions: at plasma concentrations that are effective; cited from earlier work.
For another series, the system named is CYP2B6. Particulars: at plasma concentrations that are effective; cited from earlier work.
For the next series, the system named is CYP3A4. As to conditions: at plasma concentrations that are effective; cited from earlier work.
The next series concerns BCRP. As to conditions: in vitro; cited from earlier work.
The test system of the next series is P‐glycoprotein (P‐gp). Particulars: in vitro; cited from earlier work.
For a further series, the system named is α1‐acid‐glycoprotein. As to conditions: primarily to α1-acid-glycoprotein; cited from earlier work.
Another series relates to hepatocytes. Particulars: cited from earlier work.
The next series has as its system CYP3A. Particulars: strong inhibitor of CYP3A; cited from earlier work.
Setting [7] is: coadministration with ketoconazole vs alone.
[8] abbreviates: human, plasma, intravenous, 8 mg/m2.
[9] abbreviates: coadministration with rifampin 600 mg vs alone.
The mark [10] stands for this setting: human, plasma, intravenous, 14 mg/m2.

“Also recorded” adds a separate entry of the source. Where two headings read alike, the source gives them in different places. Bounds are passed on as bounds.

As usually defined, the Tmax is the time at which the peak concentration occurs. Usually Vd stands for the apparent volume that relates the amount in the body to the concentration in plasma or blood. A low value points to little distribution into tissue. The clearance is the rate of elimination divided by the concentration. High values mean efficient removal, low ones inefficient removal. In general, half-life refers to the time in which the quantity being followed falls by half. As usually defined, the AUC(0-inf) is total exposure, with the tail of the curve extrapolated. A lower AUC(0-inf) goes with less exposure. Usually Cmax stands for the maximum level reached in the sampled fluid or tissue. Take `C/C=C1\NC(=O)[C@H]2CSSCC/C=C/[C@H](CC(=O)N[C@H](C(C)C)C(=O)N2)OC(=O)[C@H](C(C)C)NC1=O` [Romidepsin]: the “Increase of mean romidepsin Cmax” value in series [1] (coadministration with ketoconazole 400 mg vs alone) is listed as ~10%. Further, in series [1] (setting [7]), the “Change of romidepsin clearance” value is “decreased” and the “Change of romidepsin volume of distribution” value was “decreased”. Moreover, in series [1] (setting [8]), the Tmax stood at 3.5 h, the Vd was found to be 236 L, the clearance is 282 mL/min and the half-life is 9.7 h. Besides, in series [1] (human, plasma, iv, 8 mg/m^2), the AUC(0-inf) was 915 ng·h/mL and the Cmax stood at 229 ng/mL. In series [1] (romidepsin + ketoconazole vs romidepsin alone, Hodges-Lehmann estimate), the “Median Difference of Tmax” value is 0. In [2] (setting [9]), the “Decrease of romidepsin clearance” value is “approximately 44%”, the “Decrease of romidepsin volume of distribution” value is given as ~52% and the “Increase of mean romidepsin Cmax” value is recorded as ~60%. In [2] (setting [10]), the Tmax came out at 2.98 h, the Vd was found to be 162 L, the clearance is 193 mL/min and the half-life is 9.7 h. In series [2] (human, plasma, iv, 14 mg/m^2), this compound displayed an AUC(0-inf) of 2230 ng·h/mL and a Cmax of 571 ng/mL. The “Deaths during the treatment period” value in series [3] (romidepsin 8 mg/m^2 with ketoconazole 400 mg) was “No deaths”. Also, in [4], the “Treatment-emergent SAEs” value is recorded as 8. Further, the “Maximal tolerated dose (MTD)” value in [5] (given on days 1, 8, and 15 of a 28-day cycle) is reported as 13.3 mg/m^2. The “Maximal tolerated dose (MTD)” value in series [5] (given on days 1 and 5 in a 21-day cycle) was 17.8 mg/m^2. The Dose-limiting toxicities entry in [5] (phase 1 dose escalation) is “fatigue, nausea, vomiting, thrombocytopenia (transient and grade 3) and neutropenia”. Besides, the “Effect of polymorphic variants of CYP3A on systemic exposure” value in series [6] was “did not affect”. Moreover, the “Inhibition of CYP enzymes” value in the series on CYP enzymes is “does not inhibit”. For the same compound, the “Induction of CYP1A1” value in the series on CYP1A1 was “nor is it an inducer”. Also, the “Induction of CYP2B6” value in the series with CYP2B6 is “nor is it an inducer”. Also, the “Induction of CYP3A4” value in the series on CYP3A4 is recorded as “nor is it an inducer”. For the same compound, the “Substrate of BCRP” value in the series with BCRP is listed as “not a substrate”. Also, in the series on P‐glycoprotein (P‐gp), the “Substrate of the efflux transporter P-glycoprotein (P-gp)” value is listed as “substrate”. Also, in the series on α1‐acid‐glycoprotein, the Protein binding result was “highly protein bound”. Also, the Uptake into hepatocytes entry in the series with hepatocytes is “actively taken up into the liver; also recorded: active process”.
Take `CC(=O)N1CCN(c2ccc(OCC3COC(Cn4ccnc4)(c4ccc(Cl)cc4Cl)O3)cc2)CC1` (centres unmarked) [ketoconazole]: in series [3] (ketoconazole 400 mg daily days 4-8 with romidepsin 8 mg/m^2), the “Increases in liver enzymes AST or ALT” value is recorded as “not observed”. Also, in the series on CYP3A, the “Increase of AUC of CYP3A substrates” value was ≥ 5 fold.

The values above are taken from paper PMC5034805 (Journal of Clinical Pharmacology, 2015).
